{"source": "ChEMBL document CHEMBL4017549", "about": "“Structural Basis of Inhibition of ERα-Coactivator Interaction by High-Affinity N-Terminus Isoaspartic Acid Tethered Helical Peptides” (J Med Chem, 2017)", "key": {"[1]": {"organism": "Homo sapiens", "test": "Selectivity ratio of Kd for recombinant human GST-tagged PGR LBD ([…] residues) to Kd for recombinant human ERalpha LBD (301 to 553 residues)", "outline": "(§1)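 Ratio of KD values, each from fluorescence polarization of 10 nM FITC-peptide titrated with the respective LBD after 40 min in the dark at 298 K, with the matching ligand in buffer (10 μM 17β-estradiol, progesterone or vitamin D3).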"}, "[2]": {"test": "Drug uptake in human MCF7 cells at 5 uM after 3 hrs in presence of 10 nM E2 by DAPI-staining based confocal laser scanning microscopic analysis", "settings": "mcf7, 3 h; call rule not given here"}, "[3]": {"biological_target": "T1, Estrogen receptor (Homo sapiens, UniProt P03372)", "T1 sequence (P03372 whole entry)": "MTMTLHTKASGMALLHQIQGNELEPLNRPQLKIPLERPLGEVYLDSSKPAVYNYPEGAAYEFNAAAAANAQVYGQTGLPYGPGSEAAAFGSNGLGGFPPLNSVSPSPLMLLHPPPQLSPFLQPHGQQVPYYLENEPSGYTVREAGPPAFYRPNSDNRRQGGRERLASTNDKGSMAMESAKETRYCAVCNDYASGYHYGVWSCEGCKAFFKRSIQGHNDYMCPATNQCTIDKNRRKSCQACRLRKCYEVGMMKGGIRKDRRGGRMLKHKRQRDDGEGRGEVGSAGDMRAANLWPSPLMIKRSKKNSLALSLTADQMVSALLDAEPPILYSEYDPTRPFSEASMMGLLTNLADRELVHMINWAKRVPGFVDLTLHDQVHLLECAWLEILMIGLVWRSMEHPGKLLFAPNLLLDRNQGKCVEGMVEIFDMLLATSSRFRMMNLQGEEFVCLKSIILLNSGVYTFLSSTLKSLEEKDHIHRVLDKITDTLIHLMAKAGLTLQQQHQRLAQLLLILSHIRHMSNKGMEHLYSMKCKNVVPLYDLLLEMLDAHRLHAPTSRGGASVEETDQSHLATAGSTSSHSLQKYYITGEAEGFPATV", "test": "Binding affinity to recombinant human GFP-fused ERalpha LBD (301 to 553 residues) expressed in Escherichia coli BL21(DE3) after 40 mins in presence of 17beta-estradiol by fluorescence polarization assay"}, "[4]": {"organism": "Homo sapiens", "test": "Selectivity ratio of Kd for recombinant human GST-tagged VDR LBD (156 to 453 residues) to Kd for recombinant human ERalpha LBD (301 to 553 residues)", "outline": "as §1"}, "[5]": {"biological_target": "T2, Vitamin D3 receptor (Homo sapiens, UniProt P11473)", "T2 sequence (P11473 whole entry)": "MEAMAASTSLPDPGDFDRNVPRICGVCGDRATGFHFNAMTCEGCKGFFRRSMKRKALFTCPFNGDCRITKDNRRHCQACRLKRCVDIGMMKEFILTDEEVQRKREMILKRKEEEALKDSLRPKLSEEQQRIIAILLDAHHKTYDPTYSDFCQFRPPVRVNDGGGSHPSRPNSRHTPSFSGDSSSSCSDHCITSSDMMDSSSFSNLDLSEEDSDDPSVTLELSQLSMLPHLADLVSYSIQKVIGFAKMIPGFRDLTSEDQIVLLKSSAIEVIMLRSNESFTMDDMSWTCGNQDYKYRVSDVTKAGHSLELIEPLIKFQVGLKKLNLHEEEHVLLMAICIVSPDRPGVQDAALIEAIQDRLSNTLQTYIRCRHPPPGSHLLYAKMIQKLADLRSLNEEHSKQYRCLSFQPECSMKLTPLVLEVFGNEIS", "test": "Binding affinity to recombinant human GST-tagged VDR LBD (156 to 453 residues) expressed in Echerichia coli BL21 star (DE3) after 40 mins in presence of vitamin D3 by fluorescence polarization assay", "outline": "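GST-VDR LBD titrated into 10 nM final FITC-labelled peptide in 20 mM Tris-HCl pH 8.0, 150 mM NaCl, 5% glycerol, 1 mM TCEP containing 10 μM vitamin D3. 40 min dark incubation, polarization at 298 K (ex 480/em 535 nm). KD by nonlinear regression.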"}, "[6]": {"test": "Drug uptake in human MCF7 cell nucleus at 5 uM after 3 hrs in presence of 10 nM E2 by DAPI-staining based confocal laser scanning microscopic analysis"}, "[7]": {"biological_target": "T3, Progesterone receptor (Homo sapiens, UniProt P06401)", "T3 sequence (P06401 whole entry)": "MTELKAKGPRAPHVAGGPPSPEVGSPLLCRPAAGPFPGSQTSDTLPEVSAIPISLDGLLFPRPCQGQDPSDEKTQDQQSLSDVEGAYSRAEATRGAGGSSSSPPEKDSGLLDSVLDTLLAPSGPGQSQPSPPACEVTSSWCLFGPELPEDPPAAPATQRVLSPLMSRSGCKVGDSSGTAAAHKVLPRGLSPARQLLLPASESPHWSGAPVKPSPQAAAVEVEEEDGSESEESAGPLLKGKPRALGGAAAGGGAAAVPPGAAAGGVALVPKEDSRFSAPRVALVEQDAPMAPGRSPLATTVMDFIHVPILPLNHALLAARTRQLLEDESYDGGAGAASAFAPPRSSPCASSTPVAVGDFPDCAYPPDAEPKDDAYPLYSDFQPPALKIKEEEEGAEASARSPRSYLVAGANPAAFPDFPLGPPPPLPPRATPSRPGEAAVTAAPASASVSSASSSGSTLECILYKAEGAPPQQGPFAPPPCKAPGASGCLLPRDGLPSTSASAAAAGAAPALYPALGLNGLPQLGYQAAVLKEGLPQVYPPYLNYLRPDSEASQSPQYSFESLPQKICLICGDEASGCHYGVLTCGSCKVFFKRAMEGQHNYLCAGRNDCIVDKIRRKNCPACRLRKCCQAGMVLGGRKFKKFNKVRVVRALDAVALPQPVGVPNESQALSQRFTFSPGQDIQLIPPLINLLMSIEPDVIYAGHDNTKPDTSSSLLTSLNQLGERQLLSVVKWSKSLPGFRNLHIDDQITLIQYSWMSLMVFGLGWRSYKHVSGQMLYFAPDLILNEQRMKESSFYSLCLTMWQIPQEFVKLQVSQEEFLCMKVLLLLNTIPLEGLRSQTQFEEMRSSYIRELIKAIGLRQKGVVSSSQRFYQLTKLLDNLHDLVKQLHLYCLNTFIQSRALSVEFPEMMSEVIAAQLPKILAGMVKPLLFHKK", "test": "Binding affinity to recombinant human GST-tagged PGR LBD (678 to 933 residues) expressed in Escherichia coli BL21 star(DE3) after 40 mins in presence of progesterone by fluorescence polarization assay", "outline": "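FITC-labelled peptide at 10 nM final with increasing GST-PgR LBD in 20 mM Tris-HCl pH 8.0, 150 mM NaCl, 5% glycerol, 1 mM TCEP plus 10 μM progesterone. 40 min dark incubation, polarization at 298 K (ex 480/em 535 nm). KD by nonlinear regression against protein concentration.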"}}}
{"compound": "CC[C@H](C)[C@@H]1NC(=O)C[C@H](NC(=O)[C@H](CCCNC(=N)N)NC(=O)CCNC(=S)Nc2ccc3c(c2)C(=O)OC32c3ccc(O)cc3Oc3cc(O)ccc32)C(=O)NCC(C(=O)N[C@@H](CCCNC(=N)N)C(=O)NC(CC(C)(C)C)C(=O)NC(CC(C)(C)C)C(=O)N[C@@H](CCC(N)=O)C(N)=O)NC(=O)C(CC(C)(C)C)NC1=O", "note": "(some centres not stated)", "values": [{"measurement": "Selectivity ratio", "setting": "[1]", "result": 3.7}, {"measurement": "Drug uptake", "setting": "[2]", "result": "Active"}, {"measurement": "Kd", "setting": "[3]", "result": 0.067, "unit": "µM"}, {"measurement": "Selectivity ratio", "setting": "[4]", "result": "> 30"}, {"measurement": "Kd", "setting": "[5]", "result": "> 2", "unit": "µM"}, {"measurement": "Drug uptake", "setting": "[6]", "result": "Active"}, {"measurement": "Kd", "setting": "[7]", "result": 0.248, "unit": "µM"}]}
